GASC1 inh – inhibitors of human demethylase GASC-1 KDM4C; AID 720574; GST-KDM4C 2-372, H3K9me3 peptide, LANCE TR-FRET; 96,000 tested, 0.15% active; inhibition, % at 12.5 µM;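 active = mean replicate inhibition above about 25%, with at least 55% of replicates also reaching it, limit read from the data, passing the limit was not always enough; inconclusive = only one of those two conditions met; inactive = neither condition met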
Target sequence (Q9H3R0 2-372 limits assumed): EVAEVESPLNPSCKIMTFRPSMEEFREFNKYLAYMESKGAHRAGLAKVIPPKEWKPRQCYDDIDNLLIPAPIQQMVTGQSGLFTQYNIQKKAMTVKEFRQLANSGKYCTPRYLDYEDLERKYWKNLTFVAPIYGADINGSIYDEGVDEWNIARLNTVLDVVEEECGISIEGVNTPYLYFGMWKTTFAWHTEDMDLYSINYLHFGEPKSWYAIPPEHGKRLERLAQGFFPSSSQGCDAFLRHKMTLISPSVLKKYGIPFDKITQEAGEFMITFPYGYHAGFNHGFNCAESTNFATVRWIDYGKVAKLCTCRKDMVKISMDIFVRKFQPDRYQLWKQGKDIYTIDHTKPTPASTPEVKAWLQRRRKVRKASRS
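reagent = H3K9me3 peptide substrate, Fe(II), 2-oxoglutarate | system = GST-tagged GASC-1 (JMJD2C) catalytic fragment, aa 2-372 | amount = enzyme final amount 10 nM | read-out = Fall in 671/618 emission ratio as inhibition | medium = HEPES buffer, pH 7.5, plus ascorbate | schedule = 30 min reaction, 60 min detection, RT | measured by = LANCE TR-FRET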
T cruzi growth-1 – blocks T. cruzi growth in NIH3T3 culture; T. cruzi beta-gal in NIH3T3, GalScreen luminescence, 90 h; 77,000 tested, 5.9% active; inhibition, % at 8.34 µM; AID 624255;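 active = mean inhibition above about 93%, with at least 55% of replicates each passing it, limit read from the data, passing the limit was not always enough; inconclusive = only one of those two conditions holds; inactive = neither condition holds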
IDH1 mut inh – inhibitors of human IDH1 R132H | O75874 | IDH1 R132H reductase, diaphorase/resazurin fluorescence, 60 min | inhibition, % at 10 µM | 70,000 tested, 0.18% active; in the data active = inhibition above about 34%; inconclusive = no clear call, values can overlap the other calls; inactive = below about 11%;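 also: 0% = DMSO and 100% = no enzyme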
Target sequence (O75874 whole entry R132H): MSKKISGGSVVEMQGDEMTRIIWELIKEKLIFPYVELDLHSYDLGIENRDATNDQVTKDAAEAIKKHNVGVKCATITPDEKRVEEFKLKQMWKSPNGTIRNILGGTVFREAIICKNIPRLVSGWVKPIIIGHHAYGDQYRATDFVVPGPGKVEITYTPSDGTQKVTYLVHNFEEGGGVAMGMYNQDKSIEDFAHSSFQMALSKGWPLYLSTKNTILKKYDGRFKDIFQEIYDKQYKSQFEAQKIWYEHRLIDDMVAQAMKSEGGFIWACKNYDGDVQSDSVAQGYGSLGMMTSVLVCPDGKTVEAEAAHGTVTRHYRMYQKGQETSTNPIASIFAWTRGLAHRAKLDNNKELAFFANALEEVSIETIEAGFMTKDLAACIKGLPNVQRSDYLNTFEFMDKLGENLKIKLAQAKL
T cruzi growth-2 – Trypanosoma cruzi proliferation inhibition; 5,600 tested, 72% active; inhibition, % at 8.35 µM; shares compounds with T cruzi growth-1; AID 651739; T. cruzi beta-gal in NIH3T3, GalScreen luminescence, 90 h;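 active = mean replicate inhibition above about 95% and at least 55% of replicates individually reaching it, limit read from the data; inconclusive = only one of the two criteria is met; inactive = neither criterion is met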
T cruzi growth-3 – Trypanosoma cruzi proliferation inhibition; shares compounds with T cruzi growth-1; T. cruzi beta-gal in NIH3T3, GalScreen luminescence, 90 h; inhibition, % at 2.09 µM; 5,600 tested, 21% active;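 active = mean inhibition above about 95%, with at least 55% of replicates also reaching it, limit read from the data; inconclusive = meets just one of the two conditions; inactive = meets neither condition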;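 also: plate controls were neutral control median for no effect and positive control median for full effect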
NIH3T3 tox – kills mouse NIH/3T3 fibroblasts; shares compounds with T cruzi growth-1; NIH/3T3 viability, CellTiter-Glo ATP luminescence, 90 h; cytotoxicity (signal decrease), % at 8.35 µM; 5,600 tested, 14% active;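 active = mean signal decrease across replicates above about 35% based on untreated-well scatter, with enough replicates individually passing, limit read from the data; inconclusive = no rule stated though some were filed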;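 also: 0% = median of neutral control wells and 100% = median of positive control wells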
NIH3T3 tox 2 – kills mouse NIH/3T3 fibroblasts; shares compounds with T cruzi growth-1; AID 651744; NIH/3T3 viability, CellTiter-Glo ATP luminescence, 90 h; 5,600 tested, 56% active; inhibition, % at 24.9 µM;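 active = mean loss of cell viability signal at or above a set limit, and enough replicates individually reaching it; inconclusive = meets only the mean limit or only the replicate share; inactive = meets neither condition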;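 also: 0% = median of neutral control wells and 100% = median of positive control wells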
The depositor's hits bear a star; u = inconclusive; x = not tested or not shown. Shown is part of a subset that was picked to be rich in hits.

SMILES	GASC1 inh	T cruzi growth-1	IDH1 mut inh	T cruzi growth-2	T cruzi growth-3	NIH3T3 tox	NIH3T3 tox 2
CC(NS(=O)(=O)c1ccc(F)cc1)C(=O)Nc1cc(Cl)ccc1Oc1ccccc1 (stereo not given)	x	x	0.4	x	x	x	x
C[C@H]1CN([C@@H](C)CO)S(=O)(=O)c2ccc(/C=C/c3ccccc3)cc2O[C@@H]1CN(C)C(=O)NC1CCCC1	-2.4	99.1*	x	u	56.2	-1.5	96.0*
COc1cccc(C#Cc2ccc([C@@H]3[C@@H](C#N)N(C(=O)C4CCC4)[C@@H]3CO)cc2)c1	1.2	102.0*	x	108.6*	60.9	23.4	10.1
Cc1ccc(S(=O)(=O)N(C)C[C@H]2OCCCC[C@@H](C)Oc3ccc(NS(=O)(=O)c4ccc(F)cc4)cc3C(=O)N([C@H](C)CO)C[C@H]2C)cc1	-0.7	108.9*	-1.1	102.6*	u	-18.6	-30.0
C[C@H]1CN([C@@H](C)CO)S(=O)(=O)c2ccc(-c3cccnc3)cc2O[C@H]1CN(C)C(=O)C1CC1	3.1	50.0	x	x	x	x	x
C[C@H]1CCCCO[C@@H](CN(C)C(=O)NC2CCCCC2)[C@@H](C)CN([C@@H](C)CO)C(=O)c2cc(NS(=O)(=O)c3ccccc3)ccc2O1	-0.9	102.5*	5.0	79.9	35.9	10.2	11.1
CCOC(=O)c1c(NC(=O)CN2C(=O)c3cccc4cccc(c34)C2=O)sc2c1CCC2	x	x	0.4	x	x	x	x
COc1ccc(N2C(=O)CC(SCC(=O)Nc3ccc(Cl)c(Cl)c3)C2=O)cc1 (stereo not given)	x	x	-0.2	x	x	x	x
C[C@@H]1CCCCO[C@H](CN(C)S(=O)(=O)c2ccc(Cl)cc2)[C@H](C)CN([C@@H](C)CO)C(=O)c2cc(NC(=O)CCC(F)(F)F)ccc2O1	0.0	72.4	1.3	x	x	x	x
CN1C(=O)c2cc(NC(=O)c3ccc(F)c(F)c3)ccc2OC[C@H]2O[C@@H](CC(=O)N[C@@H]3CCN(Cc4ccccc4)C3)CC[C@H]21	2.0	109.9*	x	115.5*	86.2	0.7	27.2*
O=C(c1cn(-c2ccccc2)nc1-c1cc2ccccc2oc1=O)n1nnc2ccccc21	x	x	-0.5	x	x	x	x
O=C(CSc1nc(Nc2ccccc2)nc(Nc2ccccc2)n1)N1CCN(c2ccccc2)CC1	x	x	0.3	x	x	x	x
O=C(N/N=C/C1=CCCCC1)c1ccccc1O	x	x	0.0	x	x	x	x
CCCC#Cc1ccc2c(c1)O[C@@H](CN(C)C(=O)C1CCC1)[C@@H](C)CN([C@@H](C)CO)S2(=O)=O	-0.8	104.9*	-2.2	110.0*	42.0	-21.9	-36.8
O=C(NO)c1ccc(C(=O)N/N=C/c2ccc(O)cc2Br)cc1	x	x	1.4	x	x	x	x
C[C@H]1CN([C@@H](C)CO)C(=O)CCCn2cc(nn2)CO[C@H]1CN(C)C(=O)c1ccc2ccn(C)c2c1	0.5	-131.7	0.4	x	x	x	x
C[C@@H]1CCCCO[C@H](CN(C)C(=O)NC2CCCCC2)[C@H](C)CN([C@H](C)CO)C(=O)c2cc(NS(=O)(=O)c3ccccc3)ccc2O1	-0.8	105.6*	x	72.5	37.5	-8.1	-23.5
COc1ccc(NC(=O)N(C)C[C@@H]2Oc3cc(-c4ccc(C)cc4)ccc3S(=O)(=O)N([C@@H](C)CO)C[C@@H]2C)cc1	-2.0	103.7*	0.4	114.6*	69.8	u	42.5*
Cc1nnc(SCc2cc(=O)[nH]c(Nc3nc(C)c4cccc(C)c4n3)n2)s1	x	x	0.3	x	x	x	x
CC(C)(C)c1ccc(C(=O)Nc2ccc(NC(=O)COc3ccc([N+](=O)[O-])cc3)cc2)cc1	x	x	0.6	x	x	x	x
O=S(=O)(c1cccs1)N1CCCCN2[C@H](CO)[C@@H](c3ccc(/C=C/c4ccccc4)cc3)[C@@H]2C1	0.6	96.8*	x	105.3*	42.1	25.5	23.5
C[C@@H]1CN([C@H](C)CO)C(=O)c2c(c3ccccc3n2C)-c2ccccc2CO[C@H]1CN(C)C	1.4	106.5*	-3.4	86.5	-26.0	-6.5	13.5
O=C(C[C@H]1CC[C@@H]2[C@H](COC[C@H](O)CN2C(=O)Nc2ccc(Cl)c(Cl)c2)O1)NCc1ccc(Cl)c(Cl)c1	-1.6	105.9*	x	95.8*	73.0	22.8	104.1*
CN1CCCCN2[C@H](CO)[C@@H](c3ccc(C#Cc4ccccc4F)cc3)[C@@H]2C1	-2.3	81.6	x	x	x	x	x
COC(=O)COc1c(Br)cc(C2C3=C(CCCC3=O)NC3=C2C(=O)CCC3)cc1OC	x	x	0.3	x	x	x	x
SMILES	GASC1 inh	T cruzi growth-1	IDH1 mut inh	T cruzi growth-2	T cruzi growth-3	NIH3T3 tox	NIH3T3 tox 2
OC[C@H]1[C@@H](c2ccc(/C=C/c3ccccc3)cc2)[C@H]2CN(Cc3ccncc3)CCCCN21	0.8	-0.1	x	x	x	x	x
COc1ccc(C#Cc2cnc3c(c2)C(=O)N([C@H](C)CO)C[C@@H](C)[C@@H](CN(C)C)O3)cc1	-0.6	76.4	0.0	x	x	x	x
CN(C)c1ccc2c(c1)[C@@H]1C[C@H](CC(=O)O)O[C@@H](CO)[C@@H]1O2	13.9	40.2	-16.3	x	x	x	x
C=C[C@](C)(CC[C@@]1(C)[C@H](C)C[C@H](O[C@@H]2O[C@@H](C)[C@H](O[C@@H]3O[C@H](COC(C)=O)[C@@H](O)[C@H](O)[C@H]3O)[C@@H](O)[C@H]2O)[C@@]2(C)C(C)=CCC[C@H]12)O[C@@H]1O[C@H](C)[C@H](O[C@@H]2O[C@@H](C)[C@H](O)[C@@H](O)[C@H]2O)[C@H](O)[C@H]1O	x	x	-0.7	x	x	x	x
C=C1C(=O)O[C@@H]2C3=C(C)CC[C@]34O[C@@H](C[C@@H]4C)[C@H]12	x	x	0.6	x	x	x	x
C[C@@H]1CN([C@@H](C)CO)C(=O)c2cccc(N(C)C)c2O[C@H]1CN(C)Cc1ccc(C(=O)Nc2ccccc2N)cc1	5.4	90.1	-0.1	x	x	x	x
C[C@@H]1CN([C@H](C)CO)C(=O)c2cc(NS(=O)(=O)c3ccc(F)cc3)ccc2O[C@@H](C)CCCCO[C@@H]1CN(C)Cc1ccc2c(c1)OCO2	0.3	102.2*	-1.4	89.5	105.5*	71.3*	105.2*
COc1ccc(CN(C)C[C@H]2Oc3c(NC(=O)c4ccncc4)cccc3C(=O)N([C@@H](C)CO)C[C@@H]2C)cc1	13.2	99.9*	-1.0	94.6	79.6	11.8	37.4*
C[C@@H]1CN([C@@H](C)CO)S(=O)(=O)c2ccc(C#CC3CC3)cc2O[C@H]1CN(C)C(=O)C1CCC1	0.2	84.4	x	x	x	x	x
Cc1cccc(NC(=O)c2ccccc2NC(=O)COc2ccccc2)c1C	x	x	-0.3	x	x	x	x
OCc1ccccc1O	x	x	-0.3	x	x	x	x
O=C(Nc1cccc(F)c1)N1CCCCN2[C@H](C1)[C@@H](c1ccc(C#CC3CC3)cc1)[C@@H]2CO	-0.5	85.2	x	x	x	x	x
COc1cccc(S(=O)(=O)N(C)C[C@@H]2Oc3ncc(C#CCC(C)C)cc3C(=O)N([C@@H](C)CO)C[C@@H]2C)c1	1.2	82.2	-1.5	x	x	x	x
CC(NS(=O)(=O)c1ccc(Cl)cc1)C(=O)Nc1ccccc1Sc1ccccc1 (stereo not given)	x	x	0.0	x	x	x	x
COc1cc2c(cc1NC(=O)CCOc1ccccc1C)oc1ccccc12	x	x	0.6	x	x	x	x
Cc1ccccc1-c1cc(C(=O)NCCCN2CCOCC2)c2cc(Cl)ccc2n1	x	x	0.0	x	x	x	x
C[C@H](CO)N1C[C@H](C)[C@@H](CN(C)CC2CCCC2)Oc2cc(C#CC3CC3)ccc2S1(=O)=O	-0.6	u	0.2	103.7*	94.5	7.2	105.0*

Screening results: PubChem BioAssay, Broad Institute
